{"source": "paper PMC3769431", "about": "(Structure (London, England : 1993), 2013)", "key": {"p38α (unphosphorylated) [1]": {"molecular_target": "p38α (unphosphorylated) (UniProt Q16539)", "sequence (Q16539 whole entry)": "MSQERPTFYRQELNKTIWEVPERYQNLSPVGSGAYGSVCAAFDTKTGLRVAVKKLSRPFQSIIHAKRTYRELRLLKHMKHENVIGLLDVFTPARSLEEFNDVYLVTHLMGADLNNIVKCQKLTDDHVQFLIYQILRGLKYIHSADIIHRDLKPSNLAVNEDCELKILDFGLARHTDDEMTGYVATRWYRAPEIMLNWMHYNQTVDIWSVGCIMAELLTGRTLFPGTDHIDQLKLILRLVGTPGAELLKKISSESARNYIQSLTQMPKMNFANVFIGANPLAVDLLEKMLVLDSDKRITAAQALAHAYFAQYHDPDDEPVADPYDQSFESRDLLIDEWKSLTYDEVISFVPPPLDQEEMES", "experiment": "ITC"}, "p38α [2]": {"molecular_target": "T1, p38α (Homo sapiens, UniProt Q16539)", "T1 sequence (Q16539 whole entry)": "as above", "experiment": "Small angle X-ray scattering, resting-state complex with unphosphorylated p38α", "conditions": "SAXS, GNOM", "how_it_was_run": "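Unphosphorylated p38α was mixed 1:1 with PTPSL 331–655 or STEP 214–539 for 30 min on ice, then SEC-purified in 50 mM HEPES pH 6.8, 150 mM NaCl, 5 mM DTT. Samples were 0.4–4.0 mg/ml (PTPSL) or 1.0–4.0 mg/ml (STEP), filtered, flowed through a 1 mm capillary and exposed 30 s or 180 s at a synchrotron beamline. Dmax came from the P(r) function.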"}, "p38α (unphosphorylated) [3]": {"molecular_target": "p38α (unphosphorylated) (UniProt Q16539 1-360)", "sequence (Q16539 whole entry)": "as above", "experiment": "ITC"}, "p38α [4]": {"molecular_target": "T1, p38α", "conditions": "2011, cited from earlier work; for dephosphorylation of p38α (in words): in vitro phosphatase assays, ref Zhang et al."}, "p38α [5]": {"molecular_target": "T1, p38α", "experiment": "NMR chemical shift perturbation, 2D [1H,15N] TROSY of [2H,15N]-p38α", "assay_type": "binding", "conditions": "for number of p38α peaks with CSPs on complex formation / number of p38α peaks with line-widths broadened beyond detection / number of perturbed p38α peaks in fast exchange: free vs bound p38α, SEC-purified 1:1 complex, NMR buffer pH 6.8; for number of p38α peaks with CSPs on complex formation / number of p38α peaks with line-widths broadened beyond detection / number of perturbed p38α peaks in fast exchange / interaction with p38α by NMR (in words): 298 K; for interaction with p38α by NMR (in words): 2D [1H,15N] TROSY, 800 MHz, 50 mM HEPES pH 6.8, 150 mM NaCl, 5 mM dithiothreitol"}, "p38α [6]": {"molecular_target": "T1, p38α", "experiment": "Isothermal titration calorimetry", "assay_type": "binding"}, "[7]": {"conditions": "ITC, 25 °C, 10 mM Tris pH 7.5, 150 mM NaCl, 0.1 mM EDTA, 0.5 mM TCEP"}}, "data": [{"molecule": "STEP_(F274A/F281A) (domain or fragment)", "values": [{"measurement": "Kd", "setting": "p38α (unphosphorylated) [1]", "value": 1070, "unit": "nM"}, {"measurement": "dH", "setting": "p38α (unphosphorylated) [1]", "value": -24.2, "unit": "kcal/mol"}]}, {"molecule": "STEP_(M285A/I307A) (domain or fragment)", "values": [{"measurement": "Kd", "setting": "p38α (unphosphorylated) [1]", "value": 592, "unit": "nM"}, {"measurement": "dH", "setting": "p38α (unphosphorylated) [1]", "value": -27.6, "unit": "kcal/mol"}]}, {"molecule": "p38:PTPRR: 1:1 complex of unphosphorylated p38α with PTPSL 331–655", "values": [{"measurement": "Dmax (P(r) function calculation)", "setting": "p38α [2]", "value": 105, "unit": "Å"}, {"measurement": "Rg (P(r) function calculation)", "setting": "p38α [2]", "value": 34.1, "unit": "Å"}]}, {"molecule": "PSChimera (from UniProt Q15256 332-373)", "values": [{"measurement": "Kd", "setting": "p38α (unphosphorylated) [1]", "value": 309, "unit": "nM"}, {"measurement": "dH", "setting": "p38α (unphosphorylated) [1]", "value": -27.2, "unit": "kcal/mol"}]}, {"molecule": "STEP (residues 214–539) (domain or fragment)", "values": [{"measurement": "Kd", "setting": "p38α (unphosphorylated) [1]", "value": 577, "unit": "nM"}, {"measurement": "dH", "setting": "p38α (unphosphorylated) [1]", "value": -28.8, "unit": "kcal/mol"}]}, {"molecule": "STEP_(F281A/I307A) (domain or fragment) GLQERRGSNVSLTLDMCTPGCNEEGFGYLMSPREESAREYLLSASRVLQAEELHEKALDPFLLQAEFAEIPMNFVDPKEYDIPGLVRKNRYKTALPNPHSRVCLTSPDPDDPLSSYINANYIRGYGGEEKVYIATQGPIVSTVADFWRMVWQEHTPIIVMITNIEEMNEKCTEYWPEEQVAYDGVEITVQKVIHTEDYRLRLISLKSGTEERGLKHYWFTSWPDQKTPDRAPPLLHLVREVEEAAQQEGPHCAPIIVHCSAGIGRTGCFIATSICCQQLRQEGVVDILKTTCQLRQDRGGMIQTCEQYQFVHHVMSLYEKQLSHQS", "values": [{"measurement": "Kd", "setting": "p38α (unphosphorylated) [3]", "value": "1060 ± 36", "unit": "nM"}, {"measurement": "dH", "setting": "p38α (unphosphorylated) [3]", "value": "-34.3 ± 1.1", "unit": "kcal/mol"}]}, {"molecule": "HePTP: KIM-PTP HePTP (PTPN7, LC-PTP) (protein, UniProt P35236 1-360, looked up) Tyrosine-protein phosphatase …: MVQAHGGRSRAQPLTLSLGAAMTQPPPEKTPAKKHVRLQERRGSNVALMLDVRSLGAVEPICSVNTPREVTLHFLRTAGHPLTRWALQRQPPSPKQLEEEFLKIPSNFVSPEDLDIPGHASKDRYKTILPNPQSRVCLGRAQSQEDGDYINANYIRGYDGKEKVYIATQGPMPNTVSDFWEMVWQEEVSLIVMLTQLREGKEKCVHYWPTEEETYGPFQIRIQDMKECPEYTVRQLTIQYQEERRSVKHILFSAWPDHQTPESAGPLLRLVAEVEESPETAAHPGPIVVHCSAGIGRTGCFIATRIGCQQLKARGEVDILGIVCQLRLDRGGMIQTAEQYQFLHHTLALYAGQLPEEPSP", "values": [{"measurement": "dephosphorylation of p38α (in words)", "setting": "p38α [4]", "value": "can both readily dephosphorylate p38α"}]}, {"molecule": "PTPSL (residues 332–655) (domain or fragment, UniProt Q15256 332-655, looked up) GLQERRGSNVSLTLDMSSLGNIEPFVSIPTPREKVAMEYLQSASRILTRSQLRDVVASSHLLQSEFMEIPMNFVDPKEIDIPRHGTKNRYKTILPNPLSRVCLRPKNVTDSLSTYINANYIRGYSGKEKAFIATQGPMINTVDDFWQMVWQEDSPVIVMITKLKEKNEKCVLYWPEKRGIYGKVEVLVISVNECDNYTIRNLVLKQGSHTQHVKHYWYTSWPDHKTPDSAQPLLQLMLDVEEDRLASQGRGPVVVHCSAGIGRTGCFIATSIGCQQLKEEGVVDALSIVCQLRMDRGGMVQTSEQYEFVHHALCLYESRLSAET", "values": [{"measurement": "number of p38α peaks with CSPs on complex formation", "setting": "p38α [5]", "value": 41, "unit": "peaks"}, {"measurement": "number of p38α peaks with line-widths broadened beyond detection", "setting": "p38α [5]", "value": 5, "unit": "peaks"}, {"measurement": "number of perturbed p38α peaks in fast exchange", "setting": "p38α [5]", "value": 36, "unit": "peaks"}, {"measurement": "dephosphorylation of p38α (in words)", "setting": "p38α [4]", "value": "the most efficient p38α phosphatase of all tested"}, {"measurement": "relative binding affinity for p38α (in words)", "setting": "p38α [6]; ITC", "value": "the highest affinity interaction with p38α among the KIM-PTPs"}, {"measurement": "TΔS", "setting": "p38α [6]; [7]", "value": "-21.4 ± 1.4", "unit": "kcal/mol"}, {"measurement": "ΔG", "setting": "p38α [6]; [7]", "value": "-8.8 ± 0.1", "unit": "kcal/mol"}, {"measurement": "times tighter binding to p38α than PTPSLKIM", "setting": "p38α [6]; ITC, relative to PTPSLKIM", "value": "~ 7 times"}, {"measurement": "times tighter binding to p38α than HePTP", "setting": "p38α [6]; relative to HePTP", "value": "~6", "unit": "times"}, {"measurement": "Kd", "setting": "p38α (unphosphorylated) [3]", "value": "382 ± 65", "unit": "nM"}, {"measurement": "dH", "setting": "p38α (unphosphorylated) [3]", "value": "-30.2 ± 1.5", "unit": "kcal/mol"}]}, {"molecule": "GLQERRGSNVSLTLDMSSLGNIEPFVSIPTPREKVAMEYLQS (peptide, UniProt Q15256 332-373, looked up)", "note": "[PTPSL_(KIMKIS) (residues 332–373)]", "values": [{"measurement": "Kd", "setting": "p38α (unphosphorylated) [3]", "value": "1530 ± 23", "unit": "nM"}, {"measurement": "dH", "setting": "p38α (unphosphorylated) [3]", "value": "-38.8 ± 6.1", "unit": "kcal/mol"}]}, {"molecule": "STEP: STEP (residues 214–539) (protein, UniProt P54829 214-539, looked up, fragment) TPVFDCVMDIKPEADPTSLTVKSMGLQERRGSNVSLTLDMCTPGCNEEGFGYLMSPREESAREYLLSASRVLQAEELHEKALDPFLLQAEFFEIPMNFVDPKEYDIPGLVRKNRYKTILPNPHSRVCLTSPDPDDPLSSYINANYIRGYGGEEKVYIATQGPIVSTVADFWRMVWQEHTPIIVMITNIEEMNEKCTEYWPEEQVAYDGVEITVQKVIHTEDYRLRLISLKSGTEERGLKHYWFTSWPDQKTPDRAPPLLHLVREVEEAAQQEGPHCAPIIVHCSAGIGRTGCFIATSICCQQLRQEGVVDILKTTCQLRQDRGGMI", "values": [{"measurement": "additional or larger CSPs (residues) than with the corresponding KIM peptide", "setting": "p38α [5]; comparison with p38α:STEPKIM or p38α:PTPSLKIM spectra", "value": "three"}, {"measurement": "number of p38α peaks with CSPs on complex formation", "setting": "p38α [5]", "value": 58, "unit": "peaks"}, {"measurement": "number of p38α peaks with line-widths broadened beyond detection", "setting": "p38α [5]", "value": 18, "unit": "peaks"}, {"measurement": "number of perturbed p38α peaks in fast exchange", "setting": "p38α [5]", "value": 40, "unit": "peaks"}, {"measurement": "kcat for dephosphorylation of p38α, fold lower than for PTPSL or HePTP", "setting": "p38α [4]; compared with PTPSL or HePTP, ref Balasu et al., 2009, Zhang et al.", "value": "~ 20 fold"}, {"measurement": "dephosphorylation of p38α (in words)", "setting": "p38α [4]", "value": "significantly less efficient than PTPSL and HePTP at dephosphorylating p38α"}, {"measurement": "Kd", "setting": "p38α [6]; [7]", "value": "577 ± 71", "unit": "nM"}, {"measurement": "TΔS", "setting": "p38α [6]; [7]", "value": "-20.3 ± 2.0", "unit": "kcal/mol"}, {"measurement": "ΔG", "setting": "p38α [6]; [7]", "value": "-8.5 ± 0.1", "unit": "kcal/mol"}, {"measurement": "ΔH", "setting": "p38α [6]; [7]", "value": "-28.8 ± 2.0", "unit": "kcal/mol"}, {"measurement": "times tighter binding to p38α than STEPKIM", "setting": "p38α [6]; ITC, relative to STEPKIM", "value": "~ 6 times"}]}, {"molecule": "PTPSLCAT: PTPSLCAT (residues 361–655), catalytic domain (protein) TPREKVAMEYLQSASRILTRSQLRDVVASSHLLQSEFMEIPMNFVDPKEIDIPRHGTKNRYKTILPNPLSRVCLRPKNVTDSLSTYINANYIRGYSGKEKAFIATQGPMINTVDDFWQMVWQEDSPVIVMITKLKEKNEKCVLYWPEKRGIYGKVEVLVISVNECDNYTIRNLVLKQGSHTQHVKHYWYTSWPDHKTPDSAQPLLQLMLDVEEDRLASQGRGPVVVHCSAGIGRTGCFIATSIGCQQLKEEGVVDALSIVCQLRMDRGGMVQTSEQYEFVHHALCLYESRLSAET", "values": [{"measurement": "interaction with p38α by NMR (in words)", "setting": "p38α [5]", "value": "no interactions between p38α and isolated PTPSLCAT were detected"}]}, {"molecule": "STEPCAT: STEPCAT (residues 244–539), catalytic domain (protein, UniProt P54829 244-539, looked up, fragment, catalytic domain) GSNVSLTLDMCTPGCNEEGFGYLMSPREESAREYLLSASRVLQAEELHEKALDPFLLQAEFFEIPMNFVDPKEYDIPGLVRKNRYKTILPNPHSRVCLTSPDPDDPLSSYINANYIRGYGGEEKVYIATQGPIVSTVADFWRMVWQEHTPIIVMITNIEEMNEKCTEYWPEEQVAYDGVEITVQKVIHTEDYRLRLISLKSGTEERGLKHYWFTSWPDQKTPDRAPPLLHLVREVEEAAQQEGPHCAPIIVHCSAGIGRTGCFIATSICCQQLRQEGVVDILKTTCQLRQDRGGMI", "values": [{"measurement": "interaction with p38α by NMR (in words)", "setting": "p38α [5]", "value": "non-specific interactions throughout the p38α surface"}]}]}
